{"data": "Measured values pooled from the literature", "read-out": "cell growth or viability", "note": "Compare with care: the assays were run in different laboratories."}
{"Structure (SMILES)": "COc1cc(C(=O)c2nc(-c3cccc4[nH]ccc34)c[nH]2)cc(OC)c1OC", "cell line": "PC-3", "test": "MTS", "conditions": "72 h", "IC50": "~0.0013 µM"}
{"Structure (SMILES)": "N.N.[Cl][Pt][Cl]", "cell line": "MEG-01", "test": "ATP luminescence", "conditions": "72 h", "IC50": "5.17 µM"}
{"Structure (SMILES)": "N.N.[Cl][Pt][Cl]", "cell line": "A549", "test": "MTT", "conditions": "48 h", "IC50": "15.8 µM"}
{"Structure (SMILES)": "CC[C@H](C)[C@H](NC(=O)[C@H](CCCCN)NC(=O)[C@H](CCCCN)NC(=O)[C@H](CC(C)C)NC(=O)[C@H](CC(C)C)NC(=O)[C@H](CCCCN)NC(=O)[C@H](CCCCN)NC(=O)[C@H](CC(C)C)NC(=O)[C@H](CCCCN)NC(=O)[C@H](CCCCN)NC(=O)[C@@H](N)CC(C)C)C(=O)N[C@@H](CCCCN)C(=O)N[C@@H](CCCNC(=N)N)C(N)=O", "cell line": "A549", "test": "MTT", "conditions": "24 h", "IC50": "> 500 µM"}
{"Structure (SMILES)": "CC(=N)S", "cell line": "NIH3T3", "conditions": "96 h", "IC50": "109 µM"}
{"Structure (SMILES)": "CC[C@@]1(O)C(=O)OCc2c1cc1n(c2=O)Cc2cc3ccccc3nc2-1", "cell line": "U-251", "test": "SRB", "conditions": "48 h", "IC50": "0.064 µM"}
{"Structure (SMILES)": "O=C1CCP(c2ccccc2)CC1", "cell line": "PC-3", "test": "MTT", "conditions": "72 h", "IC50": "84.2 µM"}
{"Structure (SMILES)": "COc1cc(C(=O)c2nc(-c3cccc4c3ccn4C)c[nH]2)cc(OC)c1OC", "cell line": "PC-3", "test": "MTS", "conditions": "72 h", "IC50": "0.0127 µM"}
{"Structure (SMILES)": "CC(C)C[C@H](NC(=O)[C@@H](N)CCCNC(=N)N)C(=O)N[C@@H](CCCNC(=N)N)C(=O)N[C@@H](CCCCN)C(=O)N[C@@H](Cc1ccccc1)C(=O)N[C@@H](CCCNC(=N)N)C(=O)N[C@@H](CCCNC(=N)N)C(=O)N[C@@H](CCCNC(=N)N)C(=O)N[C@@H](Cc1ccccc1)C(=O)N[C@@H](CCCNC(=N)N)C(=O)N[C@@H](CCCCN)C(=O)N[C@@H](CCC(=O)O)C(=O)NCC(N)=O", "cell line": "A549", "test": "MTT", "conditions": "24 h", "IC50": "> 500 µM"}
{"Structure (SMILES)": "COc1cc(C(=O)c2nc(-c3cccc4ncccc34)c[nH]2)cc(OC)c1OC", "cell line": "PC-3", "test": "MTS", "conditions": "72 h", "IC50": "> 1 µM"}
{"Structure (SMILES)": "CC[C@H](C)[C@H](NC(=O)[C@H](CCCNC(=N)N)NC(=O)[C@H](CCCNC(=N)N)NC(=O)[C@H](CCCCN)NC(=O)[C@H](CCCNC(=N)N)NC(=O)[C@H](CCCNC(=N)N)NC(=O)[C@H](CCCNC(=N)N)NC(=O)[C@H](CC(C)C)NC(=O)[C@H](CCCNC(=N)N)NC(=O)CNC(=O)[C@H](CCSC)NC(=O)[C@@H](N)CCSC)C(=O)N[C@@H](CCCCN)C(N)=O", "cell line": "A549", "test": "MTT", "conditions": "24 h", "IC50": "> 500 µM"}
{"Structure (SMILES)": "COc1c(C)c2c(c(O)c1C/C=C(\\C)CCC(=O)O)C(=O)OC2", "cell line": "JIMT-1", "IC50": "1.15 µM"}
{"Structure (SMILES)": "CC(C)[C@H](NC(=O)[C@H](CCCCN)NC(=O)[C@H](Cc1c[nH]c2ccccc12)NC(=O)[C@H](Cc1c[nH]c2ccccc12)NC(=O)[C@H](CCCNC(=N)N)NC(=O)[C@H](Cc1c[nH]c2ccccc12)NC(=O)[C@H](CCCNC(=N)N)NC(=O)[C@@H](N)CCCNC(=N)N)C(=O)N[C@@H](Cc1c[nH]cn1)C(=O)N[C@@H](Cc1c[nH]c2ccccc12)C(=O)N[C@@H](Cc1c[nH]cn1)C(=O)N[C@@H](CCC(=O)O)C(=O)N[C@@H](Cc1c[nH]c2ccccc12)C(N)=O", "cell line": "A549", "test": "MTT", "conditions": "24 h", "IC50": "> 500 µM"}
{"Structure (SMILES)": "N.N.[Cl][Pt][Cl]", "cell line": "NIH3T3", "conditions": "96 h, 3D culture", "IC50": "33.8 µM"}
